Screening data (PubChem BioAssay)
Only some compounds are listed: those with a hit (about 2.5% of all), similar ones and a draw of the others.
Rev-erbA mod = modulators of Rev-erb alpha DNA binding, primary screen, biochemical, FITC-DNA, fluorescence polarization, uHTS. Nuclear receptor subfamily 1 group D member 1 (Homo sapiens), P20393. Rev-erbα–FITC-DNA binding, 90 min. activity, % at 10 µM. 370,000 tested, 0.79% active. AID 1259318, 2017;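 active = activity above about 14%, limit read from the data; passing the limit was not always enough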
MC4R barr agon = MC4R agonists recruiting beta-arrestin, primary screen, cell-based, luminescence, agonist arm of biased-ligand search | Melanocortin receptor 4 (Homo sapiens), P32245 | U2OS MC4R beta-arrestin complementation; percent of melanotan II response, DMSO zero | activation, % at 8.9 µM | 360,000 tested, 0.98% active | AID 540308, 2011;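 active = activation above a per-plate cutoff, the mean activation of sample wells on that plate plus 3 SD, cut at about 8% in these data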
Target sequence (P32245 whole entry, looked up): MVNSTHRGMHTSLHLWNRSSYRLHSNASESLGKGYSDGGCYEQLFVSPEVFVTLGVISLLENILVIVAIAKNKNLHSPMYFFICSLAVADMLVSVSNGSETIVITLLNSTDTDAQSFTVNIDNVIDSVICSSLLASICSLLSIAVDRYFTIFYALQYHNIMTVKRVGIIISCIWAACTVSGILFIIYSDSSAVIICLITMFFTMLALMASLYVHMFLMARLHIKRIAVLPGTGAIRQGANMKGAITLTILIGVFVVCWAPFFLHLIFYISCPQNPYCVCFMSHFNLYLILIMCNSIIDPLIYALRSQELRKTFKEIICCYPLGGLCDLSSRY
NTR1 agonist = agonists of human NTR1, primary screen, imaging, U2OS cells, beta-arrestin-GFP, high content. Neurotensin receptor type 1 (Homo sapiens), P30989. 330,000 tested, 0.17% active. NTR1-U2OS beta-arrestin-GFP spot imaging, agonist mode. AID 493036, 2011. activation, % at 20 µM;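 active = activation at or above 40% of the spot to cytoplasm intensity ratio, with at least 20 cells analyzed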
MC4R antag cAMP = MC4R antagonists of cAMP signaling, primary screen, cell-based, TR-FRET, antagonist arm of biased-ligand search | Melanocortin receptor 4 (Homo sapiens), P32245 | inhibition, % at 6.5 µM | AID 540295, 2011 | MC4R-expressing cells, MTII-stimulated cAMP, LANCE TR-FRET | 360,000 tested, 0.48% active;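 active = inhibition above its plate's cutoff, the mean of tested wells on that plate plus 3 SD, cut at about 29% in these data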
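system = U2OS cells with stable human MC4R expression | also added = Melanotan II challenge after compound preincubation | dosing = one concentration, 6.5 µM nominal | incubation = compound 30 min, challenge 1 h, detection 1 h | measured by = TR-FRET with Eu-cAMP and labeled anti-cAMP, 671 nm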
PG9 Ab binder = binders of HIV-1 gp120 antibody PG9, primary screen, biochemical, TR-FRET. HIV-1 gp120 / PG9 antibody interaction. TR-FRET gp120-PG9 antibody binding. inhibition, % at 6.7 µM. 360,000 tested, 0.43% active. AID 624416, 2012; in the data active = inhibition above about 8.5%
Hits are given with their value; – = inactive; · = no result given.

SMILES | Rev-erbA mod | MC4R barr agon | NTR1 agonist | MC4R antag cAMP | PG9 Ab binder
Nc1nnnn1/N=C/c1ccccc1OCc1ccc(Cl)cc1 | – | 8.3 | – | – | –
N=c1oc2ccc(Br)cc2cc1C(=O)NCc1ccc(F)cc1 | – | – | – | – | –
Fc1ccc(/C=C2\CCCC3=C2Nc2ncnn2C3c2ccc(F)cc2)cc1 (stereo unspecified) | – | – | 46 | – | –
NS(=O)(=O)c1ccc(CCNC(=O)c2cc(-c3ccc(Br)cc3)nc3ccccc23)cc1 | – | – | – | – | –
Cc1ccc(-c2nc(NCc3ccco3)c3ccccc3n2)cc1 | – | – | – | – | –
O=C(Nc1ccc(C(F)(F)F)cc1)OC1CC2CC1[C@H]1CCCCN1[C@H]2Cc1ccccc1 (stereo partly specified) | – | · | · | · | ·
Cc1ccc(S(=O)(=O)NCc2ccc3c(c2)cc(C)n3C)cc1 | – | – | – | – | –
CC(=O)Nc1cccc(-c2cc(NC(C)=O)c3ncc(-c4cccc(C(C)=O)c4)n3c2)c1 | – | 8.6 | · | – | –
O=C(NC(=S)Nc1ccccc1N1CCCCC1)c1ccccc1 | – | 9.1 | – | – | –
Cc1cc(C)c(S(=O)(=O)NCCc2ccccc2)c(C)c1 | – | 8.4 | – | – | –
COc1ccc(OC)c(/C=C2/Sc3ccccc3C2=O)c1 | – | 9.5 | – | – | –
CC(C)CNC(=O)COC(=O)c1c2c(nc3ccccc13)/C(=C/c1cccs1)CC2 | – | 9.5 | · | – | –
CCCCN1CCN(C2=NC(=O)N(c3ccc(Br)cc3)C(=O)C2)CC1 | – | · | · | · | ·
COCCn1c(-c2ccc(C)cc2)nc2c(c(=O)c3ccccc3n2C)c1=O | – | – | · | – | –
Oc1ccc(Cl)cc1Nc1nc(NCC2CCCO2)c2ccccc2n1 (stereo unspecified) | – | 11.8 | – | – | –
OCC1(Cc2cccc(C(F)(F)F)c2)CCN(Cc2cc3ccccc3o2)CC1 | – | 9.2 | – | – | –
O=C(CN1CCC(C(O)(c2ccccc2)c2ccccc2)CC1)Nc1cc(Cl)ccc1Cl | – | – | – | 31.7 | –
Cc1oc2c(C)c(O)ccc2c(=O)c1-c1cnn(-c2ccccc2)c1 | – | 29 | – | – | –
Cn1c(=O)c2[nH]c(NN=Cc3ccc(Br)cc3)nc2n(C)c1=O | – | – | · | – | –
CCc1cc2c(nc1CC)CCCN2S(=O)(=O)c1ccccc1 | – | · | · | · | –
Cc1cc(-c2nnc3n2N=C(c2ccccc2)CS3)n[nH]1 | – | – | – | – | –
COc1cccc(/C=C2\CC3(OC(=O)c4cccc(F)c4)CCCN2C3)c1 (stereo unspecified) | – | · | · | · | ·
O=C(/C=C/c1cc(Br)ccc1O)c1ccco1 | – | – | 47.1 | – | –
Cc1ccc(NC(=O)CSc2nc3c([nH]c4ccccc43)c(=O)n2C)cc1 | – | 15.8 | – | – | –
Cc1ccc(S(=O)(=O)Nc2ccc(NC(=O)Nc3cccc(C(F)(F)F)c3)cc2)cc1 | – | 9.2 | – | – | –
SMILES | Rev-erbA mod | MC4R barr agon | NTR1 agonist | MC4R antag cAMP | PG9 Ab binder
CC1(C(=O)NC2CCc3ccccc32)CCN1CCc1ccccc1 (stereo unspecified) | – | 8.6 | · | – | –
COc1cccc(OCCn2c(C)c(/C=N/n3cnnc3)c3ccccc32)c1 | – | 9.7 | – | – | –
CC(C)C[C@H]1COc2cccc(N3CCCC3)c2S(=O)(=O)N1C | – | · | · | · | ·
O=C(COC(=O)CCNS(=O)(=O)c1ccc(Cl)cc1)Nc1ccccc1OC(F)F | – | – | – | – | –
COc1ccc(N(CCCN2C(=O)c3cccc4cccc(c34)C2=O)C(=O)c2cccnc2)cc1 | – | 11.0 | – | – | –
Nc1nc(CCl)nc(Nc2ccc3ccccc3c2)n1 | – | 14.9 | · | – | –
Cc1ccccc1NC(=O)CC1S/C(=N/c2nccs2)N(C)C1=O (stereo unspecified) | – | – | – | – | –
CC(C)C[C@H](NC1(C(=O)NC2CCCCC2)CCN(C)CC1)C(=O)NCC(c1ccccc1)c1ccccc1 | – | · | · | · | ·
NC(c1csc(Nc2ccc(C(F)(F)F)cn2)n1)C1CCCCC1 (stereo unspecified) | – | 8.9 | · | – | –
C[C@H](CO)N1C[C@H](C)[C@@H](CN(C)S(=O)(=O)c2ccc(F)cc2)Oc2cc(Br)ccc2S1(=O)=O | – | · | · | · | –
C=CCc1cccc(/C=N/NC(=O)CNc2ccccc2)c1O | – | – | – | – | –
COc1ccc(C(C(=O)NC2CCCC2)N(C(=O)c2snc(C(N)=O)c2N)c2cc(C)ccc2OC)cc1OC (stereo unspecified) | – | – | – | – | –
O=C(Nc1nccs1)c1sc2cc(Cl)ccc2c1Cl | – | 10 | – | – | –
N#Cc1ccc(-c2ccc(F)cc2)nc1Oc1ccc(F)cc1 | – | 9.3 | – | – | –
C=CCc1ccc(OCC(O)CN2CCCCC2)c(OC)c1 (stereo unspecified) | – | – | – | – | –
O=C(Nc1nnc(SCc2ccc(Cl)cc2)s1)c1ccco1 | – | 8.8 | – | – | –
COC(=O)c1c(-c2ccco2)csc1NC(=O)C1CC=CCC1C(=O)O (stereo unspecified) | – | – | – | – | 9.7
CCOC(=O)N/N=C/c1cn(Cc2ccc(Cl)cc2)c2ccccc12 | – | 8.8 | – | – | –
Cc1ccc(Oc2nc(-c3ccccc3)ncc2S(C)(=O)=O)cc1 | – | 8.4 | – | – | –
CC(C)Sc1snnc1-c1ccccc1 | – | 8.9 | – | – | –
COc1ccc(C(=O)N2N=C(c3cccs3)CC2c2ccccc2O)cc1 (stereo unspecified) | – | 12 | – | – | –
COc1ccc(-c2cc(-c3ccc(C)cc3)n[nH]2)c(O)c1 | – | – | – | – | –
C[C@@H](NC(=O)c1[nH]cnc1C(=O)Nc1ccccc1)c1ccccc1 | – | – | – | – | –
Cc1ccc(-n2[nH]c(C)c(C=Nc3ccc4[nH]c(=O)[nH]c4c3)c2=O)cc1C | – | 16.4 | – | – | –
O=C(CSc1ncnc2c1oc1ccccc12)Nc1nc2ccccc2s1 | – | 8.6 | – | – | –
Cc1ccc(/C=N\NC(=O)c2cc(OCC(F)(F)F)ccc2OCC(F)(F)F)cc1 | – | 13.6 | – | – | –
COC(=O)C1=C(C)N(Cc2ccccc2C(F)(F)F)C(=NCc2ccc(C(F)(F)F)cc2)NC1c1ccccc1 (stereo unspecified) | – | · | · | · | –
COC(=O)[C@]12C[C@H](CC(=O)NCc3cccs3)C(=O)N(Cc3ccc4c(c3)OCO4)C1=C[C@H](C(C)(C)C)O[C@@H]2C | – | · | · | · | –
Cc1cccc(Cn2nc(C(C)(C)C)cc2C(=O)Nc2ccc(F)cc2)c1 | – | 8.5 | – | – | –
